Experiments:
Cytochrome P450 2C9 = Cytochrome P450 2C9 (Homo sapiens, UniProt P11712); assay: Activity of human CYP2C9 expressed in microsomes isolated from baculovirus infected insect cell assessed as enzyme-mediated compound formation treated with [14C]-rivoglitazone at 20 uM after 2 hrs by radio-HPLC/LC-MS/MS analysis in presence of NADPH-generating system; format: ADME
In short: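 Baculovirus-insect-cell microsomes expressing the human CYP (1 mg/ml protein) were incubated with [14C]rivoglitazone (20 μM) in 50 mM potassium phosphate (pH 7.4) or 100 mM Tris-HCl (pH 7.5) with an NADPH-generating system (2 mM NADP+, 20 mM glucose 6-phosphate, 2 units/ml G6PDH, 10 mM MgCl2) for 2 h at 37°C. Insect-cell control supersomes served as the control. Reactions were stopped with acetonitrile, and the concentrated supernatants were analysed by radio-HPLC, LC-MS and LC-MS/MS.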

[1] = Drug metabolism in monkey hepatocytes assessed as formation of 3-(4-((6-methoxy-1-methyl-1H-benzo[d]imidazol-2-yl)methoxy)phenyl)-2-(methylthio)propanoic acid at 30 uM after 3 hrs by radio-HPLC/LC-MS/MS analysis in presence of NADPH-generating system/SAM and UDPGA/SAM; conditions: cynomolgus monkey
[2] = molecular target: T1, UDP-glucuronosyltransferase 1A8 (Homo sapiens, UniProt Q9HAW9); assay: Activity of human UGT1A8 expressed in microsomes isolated from baculovirus infected insect cell assessed as enzyme-mediated 2-mercapto-3-(4-((6-methoxy-1-methyl-1H-benzo[d]imidazol-2-yl)methoxy)phenyl)propanoic acid formation at 20 uM after 4 hrs by radio-HPLC/LC-MS/MS analysis in presence of UDPGA; format: ADME
T1 sequence (Q9HAW9 whole entry): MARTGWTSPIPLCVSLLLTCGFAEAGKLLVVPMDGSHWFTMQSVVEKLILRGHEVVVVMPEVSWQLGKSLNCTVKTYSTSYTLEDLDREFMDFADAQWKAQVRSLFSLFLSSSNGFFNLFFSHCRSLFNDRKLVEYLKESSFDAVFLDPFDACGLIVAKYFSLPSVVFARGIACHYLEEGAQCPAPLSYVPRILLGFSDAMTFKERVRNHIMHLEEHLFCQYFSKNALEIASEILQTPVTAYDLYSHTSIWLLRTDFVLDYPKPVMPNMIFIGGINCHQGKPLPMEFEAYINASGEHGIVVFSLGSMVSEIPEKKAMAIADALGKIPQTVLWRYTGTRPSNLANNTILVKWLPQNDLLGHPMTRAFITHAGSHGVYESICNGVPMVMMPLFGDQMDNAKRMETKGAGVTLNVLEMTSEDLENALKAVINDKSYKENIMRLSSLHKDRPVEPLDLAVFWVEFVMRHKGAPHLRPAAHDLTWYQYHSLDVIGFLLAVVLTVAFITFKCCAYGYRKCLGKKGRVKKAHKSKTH

Cytochrome P450 3A4 = Cytochrome P450 3A4 (Homo sapiens, UniProt P08684); assay: Activity of human CYP3A4 expressed in microsomes isolated from baculovirus infected insect cell assessed as enzyme-mediated (2S,3S,4S,5R,6R)-6-((1-carboxy-2-(4-((6-methoxy-1-methyl-1H-benzo[d]imidazol-2-yl)methoxy)phenyl)ethylthio)carbonylamino)-3,4,5-trihydroxytetrahydro-2H-pyran-2-carboxylic acid formation at 20 uM after 2 hrs by radio-HPLC/LC-MS/MS analysis in presence of NADPH-generating system/SAM; format: ADME
Chain of Cytochrome P450 3A4 (P08684 whole entry): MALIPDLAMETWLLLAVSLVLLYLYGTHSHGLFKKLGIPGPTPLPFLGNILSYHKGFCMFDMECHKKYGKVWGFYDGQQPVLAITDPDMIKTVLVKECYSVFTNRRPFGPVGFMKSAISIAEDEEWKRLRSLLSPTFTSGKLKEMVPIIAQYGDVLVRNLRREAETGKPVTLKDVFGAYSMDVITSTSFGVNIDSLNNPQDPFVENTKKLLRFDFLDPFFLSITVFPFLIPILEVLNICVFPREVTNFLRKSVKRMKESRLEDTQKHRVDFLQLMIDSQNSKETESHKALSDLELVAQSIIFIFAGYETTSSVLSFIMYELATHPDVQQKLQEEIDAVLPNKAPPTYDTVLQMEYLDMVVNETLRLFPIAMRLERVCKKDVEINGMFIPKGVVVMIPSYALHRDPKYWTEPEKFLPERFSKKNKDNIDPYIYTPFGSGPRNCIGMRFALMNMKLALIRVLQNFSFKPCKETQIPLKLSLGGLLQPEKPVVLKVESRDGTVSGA

[3] = Drug metabolism in rat hepatocytes assessed as formation of 3-(4-((6-methoxy-1-methyl-1H-benzo[d]imidazol-2-yl)methoxy)phenyl)-2-(methylthio)propanamide at 30 uM after 3 hrs by radio-HPLC/LC-MS/MS analysis in presence of NADPH-generating system/SAM; format: ADME, cell-based, Hepatocyte
[4] = Drug metabolism in monkey hepatocytes assessed as formation of 5-hydroxy-5-(4-((6-methoxy-1-methyl-1H-benzo[d]imidazol-2-yl)methoxy)benzyl)thiazolidine-2,4-dione at 30 uM after 3 hrs by radio-HPLC/LC-MS/MS analysis in presence of NADPH-generating system and NADPH-generating system/SAM; conditions: cynomolgus monkey
[5] = Drug metabolism in cynomolgus monkey liver microsomes assessed as formation of 3-(4-((6-methoxy-1-methyl-1H-benzo[d]imidazol-2-yl)methoxy)phenyl)-2-(methylsulfinyl)propanamide at 20 uM after 2 hrs by radio-HPLC/LC-MS/MS analysis in presence of NADPH-generating system/SAM; format: ADME, Macaca fascicularis
Cytochrome P450 2D6 = Cytochrome P450 2D6 (Homo sapiens, UniProt P10635); assay: Activity of human CYP2D6 expressed in microsomes isolated from baculovirus infected insect cell assessed as enzyme-mediated 3-(4-((6-methoxy-1-methyl-1H-benzo[d]imidazol-2-yl)methoxy)phenyl)-2-(methylthio)propanoic acid formation at 20 uM after 2 hrs by radio-HPLC/LC-MS/MS analysis in presence of NADPH-generating system/SAM and UDPGA/SAM; format: ADME
Chain of Cytochrome P450 2D6 (P10635 whole entry): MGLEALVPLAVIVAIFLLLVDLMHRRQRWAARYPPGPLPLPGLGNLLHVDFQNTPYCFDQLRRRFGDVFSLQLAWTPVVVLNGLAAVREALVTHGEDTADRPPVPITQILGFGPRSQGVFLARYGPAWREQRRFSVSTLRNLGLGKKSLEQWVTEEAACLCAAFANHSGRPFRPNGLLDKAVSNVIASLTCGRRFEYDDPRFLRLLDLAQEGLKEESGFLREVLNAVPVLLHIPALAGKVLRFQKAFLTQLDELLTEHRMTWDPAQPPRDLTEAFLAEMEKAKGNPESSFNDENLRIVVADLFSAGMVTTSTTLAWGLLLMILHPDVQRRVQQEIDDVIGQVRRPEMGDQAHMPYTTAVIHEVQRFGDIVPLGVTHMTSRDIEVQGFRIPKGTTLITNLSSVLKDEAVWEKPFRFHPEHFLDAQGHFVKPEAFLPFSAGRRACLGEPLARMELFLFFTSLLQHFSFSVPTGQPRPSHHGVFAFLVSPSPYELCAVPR

[6] = Drug metabolism in monkey hepatocytes assessed as formation of (2S,3S,4S,5R,6R)-3,4,5-trihydroxy-6-(5-(4-((6-methoxy-1-methyl-1H-benzo[d]imidazol-2-yl)methoxy)benzyl)-2,4-dioxothiazolidin-3-yl)tetrahydro-2H-pyran-2-carboxylic acid at 30 uM after 3 hrs by radio-HPLC/LC-MS/MS analysis in presence of UDPGA and UDPGA/SAM; conditions: cynomolgus monkey
Liver microsome [7] = assay: Drug metabolism in human liver microsomes assessed as formation of (2S,3S,4S,5R,6R)-6-((1-carboxy-2-(4-((6-methoxy-1-methyl-1H-benzo[d]imidazol-2-yl)methoxy)phenyl)ethylthio)carbonylamino)-3,4,5-trihydroxytetrahydro-2H-pyran-2-carboxylic acid at 20 uM after 4 hrs by radio-HPLC/LC-MS/MS analysis in presence of UDPGA and UDPGA/SAM; format: ADME
[8] = molecular target: T2, UDP-glucuronosyltransferase 2B17 (Homo sapiens, UniProt O75795); assay: Activity of human UGT2B17 expressed in microsomes isolated from baculovirus infected insect cell assessed as enzyme-mediated (2S,3S,4S,5R,6R)-6-((1-carboxy-2-(4-((6-methoxy-1-methyl-1H-benzo[d]imidazol-2-yl)methoxy)phenyl)ethylthio)carbonylamino)-3,4,5-trihydroxytetrahydro-2H-pyran-2-carboxylic acid formation at 20 uM after 4 hrs by radio-HPLC/LC-MS/MS analysis in presence of UDPGA; format: ADME
T2 sequence (O75795 whole entry): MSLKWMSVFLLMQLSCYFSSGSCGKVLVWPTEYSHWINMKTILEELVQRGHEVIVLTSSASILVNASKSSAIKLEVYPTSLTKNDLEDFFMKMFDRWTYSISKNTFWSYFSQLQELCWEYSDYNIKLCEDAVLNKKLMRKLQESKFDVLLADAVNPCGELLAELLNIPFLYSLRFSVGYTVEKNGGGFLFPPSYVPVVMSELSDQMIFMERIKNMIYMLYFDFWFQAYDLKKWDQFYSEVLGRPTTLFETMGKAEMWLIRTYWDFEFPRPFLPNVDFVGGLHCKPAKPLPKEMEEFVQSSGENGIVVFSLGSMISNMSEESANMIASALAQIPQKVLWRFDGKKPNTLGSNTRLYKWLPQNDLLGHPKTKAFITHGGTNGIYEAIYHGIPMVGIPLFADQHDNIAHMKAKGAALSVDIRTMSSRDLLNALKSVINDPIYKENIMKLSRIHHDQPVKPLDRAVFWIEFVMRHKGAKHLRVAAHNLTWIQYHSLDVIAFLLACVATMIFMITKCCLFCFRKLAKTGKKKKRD

[9] = Drug metabolism in human hepatocytes assessed as formation of 2-((4-((2,4-dioxothiazolidin-5-yl)methyl)phenoxy)methyl)-1-methyl-1H-benzo[d]imidazol-6-yl hydrogen sulfate at 30 uM after 3 hrs by radio-HPLC/LC-MS/MS analysis; format: ADME, cell-based, Hepatocyte
Liver microsome [10] = assay: Drug metabolism in human liver microsomes assessed as formation of (2S,3S,4S,5R,6R)-3,4,5-trihydroxy-6-(5-(4-((6-methoxy-1-methyl-1H-benzo[d]imidazol-2-yl)methoxy)benzyl)-2,4-dioxothiazolidin-3-yl)tetrahydro-2H-pyran-2-carboxylic acid at 20 uM after 4 hrs by radio-HPLC/LC-MS/MS analysis in presence of UDPGA and UDPGA/SAM; format: ADME

Chain of Cytochrome P450 2C9 (P11712 whole entry): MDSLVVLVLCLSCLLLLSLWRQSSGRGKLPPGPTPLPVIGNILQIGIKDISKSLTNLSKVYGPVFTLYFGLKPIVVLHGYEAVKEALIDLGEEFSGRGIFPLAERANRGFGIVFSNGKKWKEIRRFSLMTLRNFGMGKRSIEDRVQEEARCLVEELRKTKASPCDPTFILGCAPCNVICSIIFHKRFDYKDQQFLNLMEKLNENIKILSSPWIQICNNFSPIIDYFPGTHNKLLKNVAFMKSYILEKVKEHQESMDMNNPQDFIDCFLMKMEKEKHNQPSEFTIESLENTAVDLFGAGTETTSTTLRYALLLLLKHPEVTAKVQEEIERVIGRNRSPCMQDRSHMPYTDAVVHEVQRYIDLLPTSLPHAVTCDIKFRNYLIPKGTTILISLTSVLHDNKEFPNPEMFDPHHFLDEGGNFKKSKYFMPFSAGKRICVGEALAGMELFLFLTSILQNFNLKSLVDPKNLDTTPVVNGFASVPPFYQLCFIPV

SMILES | Drug metabolism (Cytochrome P450 2C9) | Drug metabolism [1] | Drug metabolism [2] | Drug metabolism (Cytochrome P450 3A4) | Drug metabolism [3] | Drug metabolism [4] | Drug metabolism [5] | Drug metabolism (Cytochrome P450 2D6) | Drug metabolism [6] | Drug metabolism (Liver microsome [7]) | Drug metabolism [8] | Drug metabolism [9] | Drug metabolism (Liver microsome [10])
COc1ccc2nc(COc3ccc(CC(S)C(=O)O)cc3)n(C)c2c1 (stereo not drawn) | metabolite_detected | – | – | – | – | – | – | – | – | – | – | – | –
COc1ccc2nc(COc3ccc(C[14CH]4SC(=O)NC4=O)cc3)n(C)c2c1.Cl (racemic) | – | metabolite_not_detected | metabolite_not_detected | metabolite_not_detected | metabolite_detected | metabolite_detected | metabolite_detected | metabolite_not_detected | metabolite_detected | metabolite_detected | metabolite_not_detected | metabolite_detected | metabolite_detected

— ChEMBL document CHEMBL3526048, “In vitro metabolism of rivoglitazone, a novel peroxisome proliferator-activated receptor γ agonist, in rat, monkey, and human liver microsomes and freshly isolated hepatocytes” (Drug Metab Dispos, 2011)
